According to ChEMBL document CHEMBL1121797, “Studies on chiral interactions of 1-(2,5-dimethoxy-4-methylphenyl)-2-aminopropane and the corresponding N-hydroxy metabolites with cytochrome P-450” (J Med Chem, 1981):
Where “and” joins values, the source holds several entries; their conditions need not be identical. Identical values can stand only once.

Experiments:
Cytochrome P450 2C19 [1] = biological target: T1, Cytochrome P450 2C19 (Homo sapiens, UniProt P33261); assay: Percent inhibition of formation of metabolic intermediate complex between Cytochrome P450 and compound 1a (30 uM) on extent, following incubation at compound concentration of 30 uM; assay type: ADME, Oryctolagus cuniculus; settings: rabbit, probe compound 1a (30 uM)
T1 sequence (P33261 whole entry): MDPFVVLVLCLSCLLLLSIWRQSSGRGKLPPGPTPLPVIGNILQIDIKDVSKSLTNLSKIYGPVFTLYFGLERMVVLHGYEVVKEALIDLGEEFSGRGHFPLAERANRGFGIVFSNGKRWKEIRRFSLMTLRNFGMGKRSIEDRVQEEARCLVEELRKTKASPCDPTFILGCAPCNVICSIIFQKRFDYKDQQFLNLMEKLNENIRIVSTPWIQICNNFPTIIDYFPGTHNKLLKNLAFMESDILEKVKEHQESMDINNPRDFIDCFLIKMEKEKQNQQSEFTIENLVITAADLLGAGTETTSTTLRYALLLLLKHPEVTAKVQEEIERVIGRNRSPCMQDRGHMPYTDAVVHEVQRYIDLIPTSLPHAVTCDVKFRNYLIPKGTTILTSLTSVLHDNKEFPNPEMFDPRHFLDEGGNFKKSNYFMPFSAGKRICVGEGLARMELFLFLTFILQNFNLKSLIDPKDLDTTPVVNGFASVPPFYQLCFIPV

Cytochrome P450 2C19 [2] = biological target: T1, Cytochrome P450 2C19; assay: Percent inhibition of formation of metabolic intermediate complex between Cytochrome P450 and compound 1ab (30 uM) initially, following incubation at compound concentration of 20 uM; assay type: ADME, Oryctolagus cuniculus; settings: rabbit, probe compound 1ab (30 uM)
Outline: (§1)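 Rabbit liver microsomes (2 mg protein/mL; Tris-Cl/KCl/MgSO4 buffer, 0.1 mM EDTA) plus NADPH, at 37 °C, were preincubated with racemic or enantiomeric amine 1. The 457-nm complex was monitored until it plateaued (6–8 min), then racemic hydroxylamine 2 was added. Initial rate and plateau extent of complex formation came from dual-wavelength ΔA457–500 nm versus time tracings.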

Cytochrome P450 2C19 [3] = biological target: T1, Cytochrome P450 2C19; assay: Percent inhibition of formation of metabolic intermediate complex between Cytochrome P450 and compound 1a (30 uM) on extent, following incubation at compound concentration of 5 uM; assay type: ADME, Oryctolagus cuniculus; settings: rabbit, probe compound 1a (30 uM)
Outline: (§2)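 Hepatic microsomes came from male Dutch rabbits, fasted 24 h. They were diluted to 2 mg protein/mL in 50 mM Tris-Cl with 150 mM KCl, 10 mM MgSO4 and 0.1 mM EDTA, with NADPH added, at 37 °C. Microsomes were preincubated with racemic hydroxylamine 2, then 30 µM 1a or 30 µM racemic 2 was added. Complex formation was followed as ΔA457–500 nm, and inhibition of rate and extent (plateau) was calculated.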

Cytochrome P450 2C19 [4] = biological target: T1, Cytochrome P450 2C19; assay: (§3) Extent of complex formation with 30 uM compound; assay type: ADME, Oryctolagus cuniculus; settings: rabbit
Cytochrome P450 2C19 [5] = biological target: T1, Cytochrome P450 2C19; assay: Initial rate of complex formation with 5 uM compound; assay type: ADME, Oryctolagus cuniculus; settings: rabbit
Cytochrome P450 2C19 [6] = biological target: T1, Cytochrome P450 2C19; assay: Initial rate of complex formation without compound; assay type: ADME, Oryctolagus cuniculus; settings: rabbit
Outline: (§4)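 Inverse cross-inhibition in NADPH-supplemented rabbit liver microsomes at 37 °C. Preincubation with racemic hydroxylamine at 0–30 μM, monitoring 457-nm complex formation. The amine was then added at 30 μM, or racemic hydroxylamine at 30 μM. Initial rate and plateau extent were taken from ΔA457–500 nm tracings. Percent inhibition is relative to incubation in fresh microsomes.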

Cytochrome P450 2C19 [7] = biological target: T1, Cytochrome P450 2C19; assay: Percent inhibition of formation of metabolic intermediate complex between Cytochrome P450 and compound 1a (30 uM) initially, following incubation at compound concentration of 0 uM; assay type: ADME, Oryctolagus cuniculus; settings: rabbit, probe compound 1a (30 uM); outline: as §4
Cytochrome P450 2C19 [8] = biological target: T1, Cytochrome P450 2C19; assay: (§5) Extent of complex formation with 20 uM compound; assay type: ADME, Oryctolagus cuniculus; settings: rabbit
Cytochrome P450 2C19 [9] = biological target: T1, Cytochrome P450 2C19; assay: Percent inhibition of formation of metabolic intermediate complex between Cytochrome P450 and compound 1a (30 uM) on extent, on pre-incubation with compound concentration of 30 uM; assay type: ADME, Oryctolagus cuniculus; settings: rabbit, probe compound 1a (30 uM); outline: as §2
Cytochrome P450 2C19 [10] = biological target: T1, Cytochrome P450 2C19; assay: (§6) Initial rate of complex formation with 30 uM compound; assay type: ADME, Oryctolagus cuniculus; settings: rabbit
Cytochrome P450 2C19 [11] = biological target: T1, Cytochrome P450 2C19; assay: as §3; assay type: ADME, Oryctolagus cuniculus; settings: rabbit; remark: listed apart in the source
[12] = Initial rates of formation of metabolic intermediate Cytochrome P-450 at compound concentration of 30 uM; assay type: ADME
Outline: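 Rabbit liver microsomes at 2 mg protein/mL with 0.1 mM EDTA, 37 °C, substrate 30 μM. Complex formation started with 0.4 mM NADPH and followed by dual-wavelength absorbance, 457 vs 500 nm. Initial rate is the initial slope, ΔA×10^4 per nmol P-450 per min. Extent is the plateau absorbance. Lag is the time from NADPH addition to first 457-nm chromophore. Triplicate or single runs.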

Cytochrome P450 2C19 [13] = biological target: T1, Cytochrome P450 2C19; assay: Initial rate of complex formation with 20 uM compound; assay type: ADME, Oryctolagus cuniculus; settings: rabbit
Cytochrome P450 2C19 [14] = biological target: T1, Cytochrome P450 2C19; assay: Percent inhibition of formation of metabolic intermediate complex between Cytochrome P450 and compound 1a (30 uM) initially, following incubation at compound concentration of 15 uM; assay type: ADME, Oryctolagus cuniculus; settings: rabbit, probe compound 1a (30 uM); outline: as §4
Cytochrome P450 2C19 [15] = biological target: T1, Cytochrome P450 2C19; assay: Percent inhibition of formation of metabolic intermediate complex between Cytochrome P450 and compound 1a (30 uM) initially, on pre-incubation with compound concentration of 0 uM; assay type: ADME, Oryctolagus cuniculus; settings: rabbit, probe compound 1a (30 uM); outline: as §4
Cytochrome P450 2C19 [16] = biological target: T1, Cytochrome P450 2C19; assay: Percent inhibition of formation of metabolic intermediate complex between Cytochrome P450 and compound 1a (30 uM) on extent, following incubation at compound concentration of 15 uM; assay type: ADME, Oryctolagus cuniculus; settings: rabbit, probe compound 1a (30 uM); outline: as §2
Cytochrome P450 2C19 [17] = biological target: T1, Cytochrome P450 2C19; assay: as §5; assay type: ADME, Oryctolagus cuniculus; settings: rabbit; remark: listed apart in the source
Cytochrome P450 2C19 [18] = biological target: T1, Cytochrome P450 2C19; assay: Percent inhibition of formation of metabolic intermediate complex between Cytochrome P450 and compound 1a (30 uM) on extent, following incubation at compound concentration of 20 uM; assay type: ADME, Oryctolagus cuniculus; settings: rabbit, probe compound 1a (30 uM)
Cytochrome P450 2C19 [19] = biological target: T1, Cytochrome P450 2C19; assay: Extent of complex formation with 15 uM compound; assay type: ADME, Oryctolagus cuniculus; settings: rabbit
Cytochrome P450 2C19 [20] = biological target: T1, Cytochrome P450 2C19; assay: Percent inhibition of formation of metabolic intermediate complex between Cytochrome P450 and compound 1a (30 uM) initially, following incubation at compound concentration of 30 uM; assay type: ADME, Oryctolagus cuniculus; settings: rabbit, probe compound 1a (30 uM); outline: as §4
Cytochrome P450 2C19 [21] = biological target: T1, Cytochrome P450 2C19; assay: Percent inhibition of formation of metabolic intermediate complex between Cytochrome P450 and compound 1ab (30 uM) on extent, following incubation at compound concentration of 20 uM; assay type: ADME, Oryctolagus cuniculus; settings: rabbit, probe compound 1ab (30 uM); outline: as §1
Cytochrome P450 2C19 [22] = biological target: T1, Cytochrome P450 2C19; assay: as §6; assay type: ADME, Oryctolagus cuniculus; settings: rabbit; remark: listed apart in the source
Cytochrome P450 2C19 [23] = biological target: T1, Cytochrome P450 2C19; assay: Percent inhibition of formation of metabolic intermediate complex between Cytochrome P450 and compound 1b (30 uM) on extent, following incubation at compound concentration of 20 uM; assay type: ADME, Oryctolagus cuniculus; settings: rabbit, probe compound 1b (30 uM); outline: as §1
Cytochrome P450 2C19 [24] = biological target: T1, Cytochrome P450 2C19; assay: Percent inhibition of formation of metabolic intermediate complex between Cytochrome P450 and compound 1a (30 uM) initially, on pre-incubation with compound concentration of 5 uM; assay type: ADME, Oryctolagus cuniculus; settings: rabbit, probe compound 1a (30 uM); outline: as §4

With `COc1cc(C[C@@H](C)NO)c(OC)cc1C.COc1cc(C[C@H](C)NO)c(OC)cc1C` the inhibition at 30 µM (Cytochrome P450 2C19 [1]) was 73%, the inhibition at 20 µM (Cytochrome P450 2C19 [2]) was 30% and the inhibition at 5 µM (Cytochrome P450 2C19 [3]) was 39%. The Complex_formation (Cytochrome P450 2C19 [4]) was 51 deltaA.10^4nmol-1, the Initial_rate (Cytochrome P450 2C19 [5]) was 52 deltaA.10^4nmol-1.min-1 and the Initial_rate (Cytochrome P450 2C19 [6]) was 46 deltaA.10^4nmol-1.min-1 and 124 deltaA.10^4nmol-1.min-1. It also gave an inhibition at 0 uM (Cytochrome P450 2C19 [7]) of 30%, a Complex_formation (Cytochrome P450 2C19 [8]) of 85 deltaA.10^4nmol-1 and an inhibition at 30 µM (Cytochrome P450 2C19 [9]) of 100%. The Initial_rate (Cytochrome P450 2C19 [10]) was 5.5 deltaA.10^4nmol-1.min-1, the Complex_formation (Cytochrome P450 2C19 [11]) was 30 deltaA.10^4nmol-1 and the Rate [12] was 154. It also gave an Initial_rate (Cytochrome P450 2C19 [13]) of 89 deltaA.10^4nmol-1.min-1, an inhibition at 15 µM (Cytochrome P450 2C19 [14]) of 51% and an inhibition at 0 uM (Cytochrome P450 2C19 [15]) of 0%. For the same compound, the inhibition at 15 µM (Cytochrome P450 2C19 [16]) was 46%, the Complex_formation (Cytochrome P450 2C19 [17]) was 90 deltaA.10^4nmol-1 and the inhibition at 20 µM (Cytochrome P450 2C19 [18]) was 27%. It also gave a Complex_formation (Cytochrome P450 2C19 [19]) of 97 deltaA.10^4nmol-1, an inhibition at 30 µM (Cytochrome P450 2C19 [20]) of 72% and an inhibition at 20 µM (Cytochrome P450 2C19 [21]) of 12%. The Initial_rate (Cytochrome P450 2C19 [22]) was 12.4 deltaA.10^4nmol-1.min-1, the inhibition at 20 µM (Cytochrome P450 2C19 [23]) was 13% and the inhibition at 5 µM (Cytochrome P450 2C19 [24]) was 80%.
